Experimental findings from ChEMBL document CHEMBL1130386, “Structure-activity relationship of newly synthesized quinoline derivatives for reversal of multidrug resistance in cancer” (1997) are described below.

The subject of the assay is K562. Kind of assay: MDR-reversing activity in K562/ADM cells at 1 uM concentration of [3H]-VCR (vincristine), activity expressed relative to verapamil. The assay is classed as functional, Homo sapiens. The method, boiled down:
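K562/ADM cells at 1.5 × 10^6/mL in growth medium with 10 mM HEPES were incubated at 37 °C with 30 nM [3H]VCR (5.6 Ci/mmol), with or without modulator (1 µM) or verapamil. At intervals, aliquots were spun through a 4:1 silicone oil/liquid paraffin layer. Pellets were lysed overnight in 0.5 N KOH and counted by liquid scintillation. Intracellular VCR was scaled to verapamil.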

As for `OC(COc1cccc2ncccc12)CN1CCN(C2c3ccccc3CCc3ccccc32)CC1` (stereo unspecified), the Activity worked out at 371%.

On to `OC(COc1cccc2ncccc12)CN1CCN(C2c3ccccc3COc3ccccc32)CC1` (stereo unspecified), for which the Activity was 414%.

For `O=C(C(c1ccc(F)cc1)c1ccc(F)cc1)N1CCN(CC(O)COc2cccc3ncccc23)CC1` (stereo unspecified), the Activity was determined as 263%.

Consider `OC(COc1cccc2ncccc12)CN1CCN(CC(c2ccccc2)c2ccccc2)CC1` (stereo unspecified), for which the Activity was found to be 327%.

As to `OC(COc1cccc2ncccc12)CN1CCC(=C(c2ccc(F)cc2)c2ccc(F)cc2)CC1` (stereo unspecified), the Activity is 246%.

`O=C(C1c2ccccc2Oc2ccccc21)N1CCN(CC(O)COc2cccc3ncccc23)CC1` (stereo unspecified): the Activity was 279%.

Consider `O=C(C1c2ccccc2-c2ccccc21)N1CCN(CC(O)COc2cccc3ncccc23)CC1` (stereo unspecified), for which the Activity was 213%.

Regarding `OC(COc1cccc2ncccc12)CN1CCN(C(c2ccccc2)c2cccs2)CC1` (stereo unspecified), the Activity is 428%.

With `OC(COc1ccccc1)CN1CCN(C(c2ccccc2)c2ccccc2)CC1` (stereo unspecified), the Activity is given as 56%.

As to `CCCCCCCCCCCCCCCCCCN1CCN(CC(O)COc2cccc3ncccc23)CC1` (stereo unspecified), the Activity is reported as 55%.

For `OC(COc1cccc2ncccc12)CN1CCN(Cc2ccccc2)CC1` (stereo unspecified), the Activity was found to be 123%.

Turning to `OC(COc1cccc2ncccc12)CN1CCN(C(c2ccc(F)cc2)c2ccc(F)cc2)CC1` (stereo unspecified), the Activity is recorded as 265%.

`OC(COc1cccc2ncccc12)CN1CCN(C(c2ccccc2)c2ccccc2)CC1` (stereo unspecified): the Activity turned out to be 358%.

For `COc1ccc(C(c2ccc(OC)cc2)N2CCN(CC(O)COc3cccc4ncccc34)CC2)cc1` (stereo unspecified), the Activity is recorded as 260%.

Take `O=C1C(=O)N(C2c3ccccc3CCc3ccccc32)CCN1CC(O)COc1cccc2ncccc12` (stereo unspecified): the Activity was 81%.

Consider `OC(COc1cccc2ncccc12)CN1CCN(C2c3ccccc3-c3ccccc32)CC1` (stereo unspecified), for which the Activity was determined as 229%.

In the case of `OC(CNCCC(c1ccccc1)c1ccccc1)COc1cccc2ncccc12` (stereo unspecified), the Activity came to 343%.

`OC(CNCC(c1ccccc1)c1ccccc1)COc1cccc2ncccc12` (stereo unspecified): the Activity came to 117%.

Consider `CN1CCN(CC(O)COc2cccc3ncccc23)CC1` (stereo unspecified), for which the Activity is on record as 47%.

`OC(COc1cccc2ncccc12)CN1CCN(C2c3ccccc3CCc3cccnc32)CC1` (stereo unspecified): the Activity turned out to be 316%.

Turning to `OC(COc1cccc2ncccc12)CN1CCN(C(c2ccccc2)c2ccc(Cl)cc2)CC1` (stereo unspecified), the Activity came to 243%.

Turning to `OC(COc1cccc2ccccc12)CN1CCN(C(c2ccccc2)c2ccccc2)CC1` (stereo unspecified), the Activity stood at 32%.

In the case of `OC(COc1cccc2ncccc12)CN1CCNCC1` (stereo unspecified), the Activity worked out at 65%.

On to `OC(COc1cccc2ncccc12)CN1CCC(=C2c3ccccc3CCc3ccccc32)CC1` (stereo unspecified), for which the Activity came to 374%.

Take `OC(COc1cccc2ncccc12)CN1CCC(=C(c2ccccc2)c2ccccc2)CC1` (stereo unspecified): the Activity is given as 309%.

Turning to `O=C(C(c1ccccc1)c1ccccc1)N1CCN(CC(O)COc2cccc3ncccc23)CC1` (stereo unspecified) [DOFEQUIDAR], the Activity came out at 381%.
